Activity calls are given as the source filed them. No cut-off for these calls is given here.
What was measured:
[1] = molecular target: Calcium/calmodulin-dependent protein kinase kinase 2 (Homo sapiens, UniProt Q96RR4); assay: Inhibition of CAMKK2 (unknown origin)
[2] = molecular target: T1, CREB-binding protein/Histone acetyltransferase p300 (Homo sapiens, UniProt Q09472+Q92793); assay: Inhibition of p300/CBP in human 22Rv1 cells assessed as reduction in H3K18Ac level incubated for 24 hrs by Hoechst 33342 staining based high content microscopy analysis; format: cell-based
Outline: (§1)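 Cells received an 8-point half-log dilution series from 10 µM. They were then fixed in 10% formaldehyde (10 min, RT), permeabilised with 0.1% Triton X-100 and blocked with 1% BSA for 1 h. Primary antibodies were applied overnight at 4 °C, followed by Alexa488 anti-rabbit, Alexa555 anti-mouse and Hoechst 33342 for 1 h. Fifteen fields per well were imaged and average mean intensity taken. EC50 came from a sigmoidal fit.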

[3] = molecular target: Bromodomain-containing protein 3 (Homo sapiens, UniProt Q15059); assay: Inhibition of BRD3 (unknown origin)
K562 = assay: Antiproliferative activity against human K562 cells assessed as inhibition of cell viability incubated for 3 to 5 days by Celltiter-Glo luminescent assay; format: functional, cell-based
[4] = molecular target: Mitogen-activated protein kinase 8 (Homo sapiens, UniProt P45983); assay: Inhibition of JNK1 (unknown origin)
NCI-H209 = assay: Antiproliferative activity against human NCI-H209 cells assessed as inhibition of cell viability incubated for 3 to 5 days by Celltiter-Glo luminescent assay; format: functional, cell-based
COLO-679 = assay: Antiproliferative activity against human COLO-679 cells assessed as inhibition of cell viability incubated for 3 to 5 days by Celltiter-Glo luminescent assay; format: functional, cell-based
CHL-1 = assay: Antiproliferative activity against human CHL-1 cells assessed as inhibition of cell viability incubated for 3 to 5 days by Celltiter-Glo luminescent assay; format: functional, cell-based
[5] = molecular target: Serine/threonine-protein kinase pim-2 (Homo sapiens, UniProt Q9P1W9); assay: Inhibition of Pim2 (unknown origin)
LuCaP-77 CR cell [6] = details: Homo sapiens, dose 100.0 mg/kg, time 7.0 day
OPM-2 = assay: Antiproliferative activity against human OPM-2 cells assessed as inhibition of cell viability incubated for 3 to 5 days by Celltiter-Glo luminescent assay; format: functional, cell-based
[7] = Tmax in CB17 SCID mouse xenografted with LuCaP-77 CR cell at 100 mg/kg, ip administered for 7 days; format: ADME, organism-based; details: in vivo, time 7 day
[8] = molecular target: Platelet-derived growth factor receptor alpha (Homo sapiens, UniProt P16234); assay: Inhibition of PDGFRalpha (unknown origin)
[9] = molecular target: Calcium/calmodulin-dependent protein kinase type II subunit alpha (Homo sapiens, UniProt Q9UQM7); assay: Inhibition of CAMK2A (unknown origin)
HCC1806 = assay: Antiproliferative activity against human HCC1806 cells assessed as inhibition of cell viability incubated for 3 to 5 days by Celltiter-Glo luminescent assay; format: functional, cell-based
[10] = molecular target: ALK tyrosine kinase receptor (Homo sapiens, UniProt Q9UM73); assay: Inhibition of ALK (unknown origin)
MeWo = assay: Antiproliferative activity against human MeWo cells assessed as inhibition of cell viability incubated for 3 to 5 days by Celltiter-Glo luminescent assay; format: functional, cell-based
[11] = molecular target: BDNF/NT-3 growth factors receptor (Homo sapiens, UniProt Q16620); assay: Inhibition of TrkB (unknown origin)
NCI-H510A = assay: Antiproliferative activity against human NCI-H510A cells assessed as inhibition of cell viability incubated for 3 to 5 days by Celltiter-Glo luminescent assay; format: functional, cell-based
Jurkat = assay: Antiproliferative activity against human Jurkat cells assessed as inhibition of cell viability incubated for 3 to 5 days by Celltiter-Glo luminescent assay; format: functional, cell-based
WSU-NHL = assay: Antiproliferative activity against human WSU-NHL cells assessed as inhibition of cell viability incubated for 3 to 5 days by Celltiter-Glo luminescent assay; format: functional, cell-based
[12] = Tmax in CB17 SCID mouse xenografted with LuCaP-77 CR cell at 200 mg/kg, ip administered for 7 days; format: ADME, organism-based; details: in vivo, time 7 day
KARPAS-299 = assay: Antiproliferative activity against human KARPAS-299 cells assessed as inhibition of cell viability incubated for 3 to 5 days by Celltiter-Glo luminescent assay; format: functional, cell-based
[13] = molecular target: Tyrosine-protein kinase receptor TYRO3 (Homo sapiens, UniProt Q06418); assay: Inhibition of TYRO3 (unknown origin)
[14] = Cmax in CB17 SCID mouse xenografted with LuCaP-77 CR cell at 100 mg/kg, ip administered for 7 days; format: ADME, organism-based; details: in vivo, time 7 day
MDA-MB-468 = assay: Antiproliferative activity against human MDA-MB-468 cells assessed as inhibition of cell viability incubated for 3 to 5 days by Celltiter-Glo luminescent assay; format: functional, cell-based
[15] = molecular target: T1, CREB-binding protein/Histone acetyltransferase p300; assay: Inhibition of p300/CBP in human 22Rv1 cells assessed as reduction in H3K27Ac level incubated for 24 hrs by Hoechst 33342 staining based high content microscopy analysis; format: cell-based; outline: as §1
HCC1599 = assay: Antiproliferative activity against human HCC1599 cells assessed as inhibition of cell viability incubated for 3 to 5 days by Celltiter-Glo luminescent assay; format: functional, cell-based
Wee1-like protein kinase = Wee1-like protein kinase (Homo sapiens, UniProt P30291); assay: Inhibition of Wee1 (unknown origin)
[16] = molecular target: Epidermal growth factor receptor (Homo sapiens, UniProt P00533); assay: Inhibition of EGFR (unknown origin)
HCC1395 = assay: Antiproliferative activity against human HCC1395 cells assessed as inhibition of cell viability incubated for 3 to 5 days by Celltiter-Glo luminescent assay; format: functional, cell-based
SK-MEL-1 = assay: Antiproliferative activity against human SK-MEL-1 cells assessed as inhibition of cell viability incubated for 3 to 5 days by Celltiter-Glo luminescent assay; format: functional, cell-based
LuCaP-77 CR cell [17] = details: Homo sapiens, dose 100.0 mg/kg, time 7.0 day; remark: listed apart in the source
[18] = molecular target: Tyrosine-protein kinase BTK (Homo sapiens, UniProt Q06187); assay: Inhibition of BTK (unknown origin)
[19] = molecular target: Leukocyte tyrosine kinase receptor (Homo sapiens, UniProt P29376); assay: Inhibition of LTK (unknown origin)
CREB-binding protein = CREB-binding protein (Homo sapiens, UniProt Q92793); assay: Inhibition of CBP in human 22Rv1 cells at 3 uM incubated for 24 hrs by Western blotting analysis; format: cell-based
BJAB = assay: Antiproliferative activity against human BJAB cells assessed as inhibition of cell viability incubated for 3 to 5 days by Celltiter-Glo luminescent assay; format: functional, cell-based
in vivo = details: CB17 SCID, mouse, brain/plasma, po, 500 mg/kg
[20] = molecular target: Dual specificity protein kinase CLK2 (Homo sapiens, UniProt P49760); assay: Inhibition of CLK2 (unknown origin)
RL = assay: Antiproliferative activity against human RL cells assessed as inhibition of cell viability incubated for 3 to 5 days by Celltiter-Glo luminescent assay; format: functional, cell-based
[21] = molecular target: Hepatocyte growth factor receptor (Homo sapiens, UniProt P08581); assay: Inhibition of c-MET (unknown origin)

T1 sequence (Q09472 whole entry, looked up): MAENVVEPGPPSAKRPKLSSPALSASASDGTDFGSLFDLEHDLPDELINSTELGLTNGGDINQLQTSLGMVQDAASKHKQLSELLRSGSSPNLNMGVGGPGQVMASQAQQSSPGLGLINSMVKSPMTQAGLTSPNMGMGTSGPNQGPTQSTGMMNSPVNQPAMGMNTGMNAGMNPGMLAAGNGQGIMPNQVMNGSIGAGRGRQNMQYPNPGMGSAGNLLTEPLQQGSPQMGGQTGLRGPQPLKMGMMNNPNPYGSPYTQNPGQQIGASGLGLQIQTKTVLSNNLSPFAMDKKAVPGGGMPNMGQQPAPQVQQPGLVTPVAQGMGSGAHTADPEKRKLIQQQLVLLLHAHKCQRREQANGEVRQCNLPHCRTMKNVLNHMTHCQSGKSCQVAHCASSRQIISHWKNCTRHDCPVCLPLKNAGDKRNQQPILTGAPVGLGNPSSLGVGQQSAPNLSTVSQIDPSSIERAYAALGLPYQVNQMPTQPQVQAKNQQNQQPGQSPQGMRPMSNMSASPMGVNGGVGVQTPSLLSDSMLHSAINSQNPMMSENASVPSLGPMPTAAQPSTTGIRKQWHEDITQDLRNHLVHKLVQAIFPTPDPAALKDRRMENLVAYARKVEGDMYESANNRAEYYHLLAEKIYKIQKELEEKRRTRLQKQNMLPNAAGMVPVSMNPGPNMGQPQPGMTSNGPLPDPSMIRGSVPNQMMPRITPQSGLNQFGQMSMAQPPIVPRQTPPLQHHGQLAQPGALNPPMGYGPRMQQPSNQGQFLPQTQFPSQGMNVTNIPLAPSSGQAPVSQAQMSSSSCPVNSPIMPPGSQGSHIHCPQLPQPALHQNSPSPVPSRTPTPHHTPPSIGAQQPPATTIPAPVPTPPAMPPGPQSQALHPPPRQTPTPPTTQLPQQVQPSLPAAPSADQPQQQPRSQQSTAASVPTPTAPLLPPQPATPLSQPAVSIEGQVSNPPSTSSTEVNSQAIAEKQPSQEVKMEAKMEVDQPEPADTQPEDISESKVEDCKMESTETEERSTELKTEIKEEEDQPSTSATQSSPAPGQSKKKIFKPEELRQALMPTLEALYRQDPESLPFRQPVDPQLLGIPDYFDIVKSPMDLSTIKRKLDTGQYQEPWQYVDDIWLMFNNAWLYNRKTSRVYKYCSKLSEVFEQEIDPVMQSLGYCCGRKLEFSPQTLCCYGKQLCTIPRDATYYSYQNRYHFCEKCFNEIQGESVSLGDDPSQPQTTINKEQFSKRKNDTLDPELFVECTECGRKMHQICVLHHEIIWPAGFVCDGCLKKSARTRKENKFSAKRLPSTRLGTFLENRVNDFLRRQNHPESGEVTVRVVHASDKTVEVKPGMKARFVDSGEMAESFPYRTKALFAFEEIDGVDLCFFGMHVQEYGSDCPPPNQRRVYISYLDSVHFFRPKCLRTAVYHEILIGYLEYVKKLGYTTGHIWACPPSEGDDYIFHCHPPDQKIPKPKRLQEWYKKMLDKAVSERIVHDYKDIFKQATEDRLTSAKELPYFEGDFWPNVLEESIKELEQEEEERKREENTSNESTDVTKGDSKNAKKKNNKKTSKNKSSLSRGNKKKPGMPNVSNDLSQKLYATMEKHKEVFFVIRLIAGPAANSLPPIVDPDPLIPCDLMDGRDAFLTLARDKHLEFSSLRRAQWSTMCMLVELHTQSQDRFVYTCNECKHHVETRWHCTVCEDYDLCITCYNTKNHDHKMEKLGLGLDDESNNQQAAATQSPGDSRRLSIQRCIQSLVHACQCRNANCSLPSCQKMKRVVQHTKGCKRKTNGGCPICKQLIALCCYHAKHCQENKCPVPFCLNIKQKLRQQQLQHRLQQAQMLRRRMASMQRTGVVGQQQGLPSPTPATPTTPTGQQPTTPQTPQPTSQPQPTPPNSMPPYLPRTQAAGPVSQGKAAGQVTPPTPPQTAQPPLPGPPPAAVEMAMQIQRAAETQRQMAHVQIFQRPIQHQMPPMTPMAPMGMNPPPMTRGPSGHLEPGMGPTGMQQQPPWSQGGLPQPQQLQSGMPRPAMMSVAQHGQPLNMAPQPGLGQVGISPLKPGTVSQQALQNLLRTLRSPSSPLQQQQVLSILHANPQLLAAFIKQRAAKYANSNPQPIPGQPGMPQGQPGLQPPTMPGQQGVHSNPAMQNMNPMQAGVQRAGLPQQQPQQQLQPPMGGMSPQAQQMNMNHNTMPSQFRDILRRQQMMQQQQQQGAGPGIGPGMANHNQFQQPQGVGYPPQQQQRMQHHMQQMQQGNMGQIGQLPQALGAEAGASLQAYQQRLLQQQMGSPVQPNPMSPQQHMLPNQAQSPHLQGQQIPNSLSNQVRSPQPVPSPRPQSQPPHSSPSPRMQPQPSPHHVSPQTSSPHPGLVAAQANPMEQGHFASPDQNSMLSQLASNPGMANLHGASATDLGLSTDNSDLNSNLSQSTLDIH
T1 sequence (Q92793 whole entry, looked up): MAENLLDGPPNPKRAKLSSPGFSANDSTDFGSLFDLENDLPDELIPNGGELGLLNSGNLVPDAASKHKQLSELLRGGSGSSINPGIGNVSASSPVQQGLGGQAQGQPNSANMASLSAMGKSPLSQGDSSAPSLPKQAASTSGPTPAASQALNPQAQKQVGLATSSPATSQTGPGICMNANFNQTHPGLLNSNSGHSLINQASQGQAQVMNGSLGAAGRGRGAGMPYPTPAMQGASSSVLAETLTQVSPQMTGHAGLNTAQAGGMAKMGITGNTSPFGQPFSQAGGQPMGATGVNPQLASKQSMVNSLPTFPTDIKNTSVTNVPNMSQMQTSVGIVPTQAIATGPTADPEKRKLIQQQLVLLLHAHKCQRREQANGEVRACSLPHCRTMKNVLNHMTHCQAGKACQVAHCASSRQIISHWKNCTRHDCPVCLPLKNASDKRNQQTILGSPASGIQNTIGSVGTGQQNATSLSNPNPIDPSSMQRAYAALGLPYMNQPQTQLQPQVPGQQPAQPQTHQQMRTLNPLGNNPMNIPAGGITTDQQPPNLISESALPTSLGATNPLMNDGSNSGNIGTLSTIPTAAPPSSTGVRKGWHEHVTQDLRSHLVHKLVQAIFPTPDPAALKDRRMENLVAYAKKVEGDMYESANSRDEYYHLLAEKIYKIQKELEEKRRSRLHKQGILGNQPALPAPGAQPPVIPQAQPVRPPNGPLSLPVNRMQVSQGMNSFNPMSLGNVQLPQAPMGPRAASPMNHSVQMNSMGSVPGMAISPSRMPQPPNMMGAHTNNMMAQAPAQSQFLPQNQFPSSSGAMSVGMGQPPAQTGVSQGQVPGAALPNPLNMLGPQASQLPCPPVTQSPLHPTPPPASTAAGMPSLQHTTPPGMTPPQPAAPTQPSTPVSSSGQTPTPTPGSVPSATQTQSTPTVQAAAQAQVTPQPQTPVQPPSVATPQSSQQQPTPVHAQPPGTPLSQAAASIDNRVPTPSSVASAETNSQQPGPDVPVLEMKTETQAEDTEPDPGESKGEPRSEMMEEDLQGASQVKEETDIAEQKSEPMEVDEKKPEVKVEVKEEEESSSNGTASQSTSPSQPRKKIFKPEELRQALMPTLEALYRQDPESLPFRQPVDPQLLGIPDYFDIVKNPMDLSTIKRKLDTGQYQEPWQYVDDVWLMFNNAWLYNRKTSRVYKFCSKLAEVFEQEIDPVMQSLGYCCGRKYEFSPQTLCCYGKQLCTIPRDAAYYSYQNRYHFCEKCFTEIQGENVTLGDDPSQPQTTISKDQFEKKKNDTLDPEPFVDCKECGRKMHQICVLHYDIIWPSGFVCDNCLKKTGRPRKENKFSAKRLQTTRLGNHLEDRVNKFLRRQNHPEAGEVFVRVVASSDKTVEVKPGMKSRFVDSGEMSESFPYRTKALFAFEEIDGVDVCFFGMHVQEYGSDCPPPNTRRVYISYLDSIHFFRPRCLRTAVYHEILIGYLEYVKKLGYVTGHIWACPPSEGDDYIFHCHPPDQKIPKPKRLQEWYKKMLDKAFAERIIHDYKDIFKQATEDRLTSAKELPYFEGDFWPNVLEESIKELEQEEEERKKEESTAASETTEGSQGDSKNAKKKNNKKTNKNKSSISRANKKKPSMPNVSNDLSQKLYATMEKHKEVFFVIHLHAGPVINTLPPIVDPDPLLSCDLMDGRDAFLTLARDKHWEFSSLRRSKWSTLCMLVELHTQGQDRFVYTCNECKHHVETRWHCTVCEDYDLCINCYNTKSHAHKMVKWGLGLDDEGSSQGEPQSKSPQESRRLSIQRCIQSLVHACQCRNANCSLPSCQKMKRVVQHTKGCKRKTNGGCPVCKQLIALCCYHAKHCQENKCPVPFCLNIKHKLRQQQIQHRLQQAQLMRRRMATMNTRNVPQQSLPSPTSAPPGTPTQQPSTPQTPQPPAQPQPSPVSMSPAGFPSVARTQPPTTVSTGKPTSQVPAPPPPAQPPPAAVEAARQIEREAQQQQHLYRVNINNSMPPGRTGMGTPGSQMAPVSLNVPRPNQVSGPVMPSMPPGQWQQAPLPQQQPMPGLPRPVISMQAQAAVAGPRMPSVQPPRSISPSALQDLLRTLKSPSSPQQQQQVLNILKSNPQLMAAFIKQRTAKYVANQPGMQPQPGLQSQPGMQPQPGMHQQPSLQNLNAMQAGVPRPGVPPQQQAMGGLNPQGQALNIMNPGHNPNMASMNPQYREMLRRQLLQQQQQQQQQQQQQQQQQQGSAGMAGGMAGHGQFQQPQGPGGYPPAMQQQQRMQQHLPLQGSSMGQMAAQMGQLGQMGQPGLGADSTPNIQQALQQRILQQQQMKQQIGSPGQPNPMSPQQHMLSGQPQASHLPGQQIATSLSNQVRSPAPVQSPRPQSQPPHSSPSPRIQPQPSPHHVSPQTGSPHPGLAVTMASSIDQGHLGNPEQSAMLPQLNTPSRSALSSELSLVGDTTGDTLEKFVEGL
Serine/threonine-protein kinase pim-2, sequence (Q9P1W9 whole entry): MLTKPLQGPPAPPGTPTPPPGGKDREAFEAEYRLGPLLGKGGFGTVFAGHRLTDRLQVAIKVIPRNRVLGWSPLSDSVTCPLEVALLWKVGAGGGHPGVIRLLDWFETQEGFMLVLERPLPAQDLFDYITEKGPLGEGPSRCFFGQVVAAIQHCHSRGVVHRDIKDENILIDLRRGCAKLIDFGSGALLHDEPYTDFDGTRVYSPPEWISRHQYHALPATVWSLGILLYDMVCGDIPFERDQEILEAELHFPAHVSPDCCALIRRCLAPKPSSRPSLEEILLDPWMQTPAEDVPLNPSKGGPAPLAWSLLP

Compound: CNC(=O)Nc1ccc2c(c1)CC[C@@]21OC(=O)N(CC(=O)N(Cc2ccc(F)cc2)[C@@H](C)C(F)(F)F)C1=O [A-485]
- IC50 [1]: > 10000 nM
- INH [2]: 3.79 µM
- IC50 [3]: > 10000 nM
- EC50 (K562): 1270 nM
- IC50 [4]: > 10000 nM
- EC50 (NCI-H209): 400 nM
- EC50 (COLO-679): 2260 nM
- EC50 (CHL-1): 370 nM
- IC50 [5]: > 10000 nM
- inhibition (LuCaP-77 CR cell [6]): Active
- EC50 (OPM-2): 620 nM
- Tmax [7]: 3 h
- IC50 [8]: > 10000 nM
- IC50 [9]: > 10000 nM
- EC50 (HCC1806): 2950 nM
- IC50 [10]: > 10000 nM
- EC50 (MeWo): 2430 nM
- IC50 [11]: > 10000 nM
- EC50 (NCI-H510A): > 10000 nM
- EC50 (Jurkat): 4030 nM
- EC50 (WSU-NHL): 1060 nM
- Tmax [12]: 6 h
- EC50 (KARPAS-299): > 10000 nM
- IC50 [13]: > 10000 nM
- Cmax [14]: 75.5 µg/mL
- EC50 (MDA-MB-468): 380 nM
- INH [15]: 0.47 µM
- EC50 (HCC1599): 4850 nM
- IC50 (Wee1-like protein kinase): > 10000 nM
- IC50 [16]: > 10000 nM
- EC50 (HCC1395): > 10000 nM
- EC50 (SK-MEL-1): 570 nM
- inhibition (LuCaP-77 CR cell [17]): Active
- IC50 [18]: > 10000 nM
- IC50 [19]: > 10000 nM
- inhibition (CREB-binding protein): inactive
- EC50 (BJAB): 280 nM
- Kp at 24 h (in vivo): 0.03
- IC50 [20]: > 10000 nM
- EC50 (RL): 1050 nM
- IC50 [21]: > 10000 nM
